Assay results published in ChEMBL document CHEMBL4265992, “Noncovalent Inhibitors of Mosquito Acetylcholinesterase 1 with Resistance-Breaking Potency” (J Med Chem, 2018).
Active and inactive are the calls of the source. The rule behind the calls is not given here.

Legend:
Acetylcholinesterase [1] = target: Acetylcholinesterase (Anopheles gambiae, UniProt Q869C3, G122S); assay: Inhibition of recombinant Anopheles gambiae AChE1 G122S mutant expressed in sf9 insect cells using acetylthiocholine iodide as substrate measured over 60 secs by Ellman assay
Procedure, shortened: (§1)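 Enzyme source: secreted, non-purified recombinant protein in growth medium. Ellman assay at 30 °C in 0.1 M phosphate buffer pH 7.4 containing 0.2 mM DTNB and 1 mM acetylthiocholine iodide. Absorbance at 412 nm was followed over 60 s after substrate addition, immediately after inhibitor. Activity was expressed relative to the mean slope of eight uninhibited controls per plate.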

Acetylcholinesterase [2] = target: Acetylcholinesterase (Aedes aegypti, UniProt Q6A2E2); assay: Inhibition of recombinant Aedes aegypti AChE1 expressed in sf9 insect cells using acetylthiocholine iodide as substrate measured over 60 secs by Ellman assay; procedure, shortened: as §1
[3] = Selectivity ratio of IC50 for recombinant human AChE to IC50 for recombinant Anopheles gambiae AChE1
Procedure, shortened: (§2)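 Ratio = IC50 for hAChE divided by the higher of the IC50 values for AaAChE1 and AgAChE1. All IC50 values came from the Ellman assay with secreted recombinant enzymes.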

Acetylcholinesterase [4] = target: T1, Acetylcholinesterase (Homo sapiens, UniProt P22303); assay: Inhibition of recombinant human AChE using acetylthiocholine iodide as substrate measured over 60 secs by Ellman assay; procedure, shortened: as §1
[5] = Selectivity ratio of IC50 for recombinant human AChE to IC50 for recombinant Aedes aegypti AChE1; procedure, shortened: as §2
Acetylcholinesterase [6] = target: Acetylcholinesterase (Anopheles gambiae, UniProt Q869C3); assay: Inhibition of recombinant Anopheles gambiae AChE1 expressed in sf9 insect cells using acetylthiocholine iodide as substrate measured over 60 secs by Ellman assay; procedure, shortened: as §1
Aedes aegypti [7] = assay: Insecticidal activity against topically dosed five day old female adult Aedes aegypti Mombasa assessed as mortality measured after 24 hrs; assay type: functional
Procedure, shortened: (§3)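 Mosquitoes were reared at 27–28 °C, ~80% humidity, on a 12/12 h light cycle. Insects were chilled on a −20 °C plate. 0.1 µl of compound in acetone was applied to the upper pronotum. Negative control was acetone alone. Afterwards mosquitoes were given glucose and kept in the insectary. Mortality was scored at 24 h, Abbott-corrected when control mortality exceeded 5%. Runs with control mortality ≥20% were discarded.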

Aedes aegypti [8] = assay: Insecticidal activity against five day old female adult Aedes aegypti Mombasa assessed as mortality rate at 57.3 ng administered via micro-injection measured after 48 hrs relative to control; assay type: functional
Procedure, shortened: (§4)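 Test compounds were made up at 100 mM in acetone, then diluted in mosquito saline (5% acetone final; 4.3% for propoxur). 23 nl was injected into the thoracic cavity of anesthetized females. Negative control was saline with matching acetone. Mosquitoes were then given glucose. Mortality was read at 24 and 48 h, Abbott-corrected when control mortality exceeded 5%. Runs with control mortality ≥20% were discarded.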

Aedes aegypti [9] = assay: Insecticidal activity against five day old female adult Aedes aegypti Mombasa assessed as mortality rate at 57.3 ng administered via micro-injection measured after 24 hrs relative to control; assay type: functional; procedure, shortened: as §4
Aedes aegypti [10] = assay: Insecticidal activity against five day old female adult Aedes aegypti Mombasa assessed as mortality at 4.26 ug administered topically measured after 24 hrs relative to control; assay type: functional; procedure, shortened: as §3
Anopheles gambiae = assay: Insecticidal activity against five day old female adult Anopheles gambiae Kisumu assessed as mortality at 4.26 ug administered topically measured after 24 hrs relative to control; assay type: functional; procedure, shortened: as §3
Aedes aegypti [11] = assay: Insecticidal activity against five day old female adult Aedes aegypti Mombasa assessed as mortality rate at 60.4 ng administered via micro-injection measured after 48 hrs relative to control; assay type: functional; procedure, shortened: as §4
Aedes aegypti [12] = assay: Insecticidal activity against five day old female adult Aedes aegypti Mombasa assessed as mortality rate at 60.4 ng administered via micro-injection measured after 24 hrs relative to control; assay type: functional; procedure, shortened: as §4
Aedes aegypti [13] = assay: Insecticidal activity against five day old female adult Aedes aegypti Mombasa assessed as mortality rate at 53.6 ng administered via micro-injection measured after 48 hrs relative to control; assay type: functional; procedure, shortened: as §4
Aedes aegypti [14] = assay: Insecticidal activity against five day old female adult Aedes aegypti Mombasa assessed as mortality rate at 53.6 ng administered via micro-injection measured after 24 hrs relative to control; assay type: functional; procedure, shortened: as §4
[15] = target: Acetylcholinesterase (Anopheles gambiae) (UniProt Q869C3); assay: Inhibition of recombinant Anopheles gambiae AChE1 expressed in sf9 insect cells at 1 mM using acetylthiocholine iodide as substrate measured over 60 secs by Ellman assay
[16] = tested on: Acetylcholinesterase (Anopheles gambiae), Q869C3 [G122S]; assay: Inhibition of recombinant Anopheles gambiae AChE1 G122S mutant expressed in sf9 insect cells at 1 mM using acetylthiocholine iodide as substrate measured over 60 secs by Ellman assay
[17] = target: Acetylcholinesterase (Aedes aegypti) (UniProt Q6A2E2); assay: Inhibition of recombinant Aedes aegypti AChE1 expressed in sf9 insect cells at 1 mM using acetylthiocholine iodide as substrate measured over 60 secs by Ellman assay
Acetylcholinesterase [18] = target: T1, Acetylcholinesterase; assay: Inhibition of recombinant human AChE at 1 mM using acetylthiocholine iodide as substrate measured over 60 secs by Ellman assay; conditions: 1 min, 1000 µM
Aedes aegypti [19] = assay: Insecticidal activity against five day old female adult Aedes aegypti Mombasa assessed as mortality rate at 52.7 ng administered via micro-injection measured after 48 hrs relative to control; assay type: functional; procedure, shortened: as §4
Aedes aegypti [20] = assay: Insecticidal activity against five day old female adult Aedes aegypti Mombasa assessed as mortality rate at 52.7 ng administered via micro-injection measured after 24 hrs relative to control; assay type: functional; procedure, shortened: as §4
Aedes aegypti [21] = assay: Insecticidal activity against topically dosed female adult Aedes aegypti assessed as mortality measured after 24 hrs; assay type: functional; procedure, shortened: as §3
Aedes aegypti [22] = assay: Insecticidal activity against five day old female adult Aedes aegypti Mombasa assessed as mortality rate at 21 ng administered via micro-injection measured after 24 hrs relative to control; assay type: functional; procedure, shortened: as §4

Row | Structure (SMILES) | IC50 (Acetylcholinesterase [1]) | IC50 (Acetylcholinesterase [2]) | Ratio IC50 [3] | IC50 (Acetylcholinesterase [4]) | Ratio IC50 [5] | IC50 (Acetylcholinesterase [6]) | other results
1 | COc1ccc(-c2ccc(OCC(=O)NCCCN3CCN(C)CC3)cc2)cc1 | 33 µM | 16 µM | 7.6 | 190 µM | 7.6 | 25 µM | –
2 | CCN1CCN(C2CCN(C(=O)COc3ccc(-c4ccccc4F)cc3)CC2)CC1 | 0.71 µM | 0.22 µM | 79 | 19 µM | 79 | 0.24 µM | LD50 (Aedes aegypti [7]): 2.13 µg; mortality (Aedes aegypti [8]): 56%; mortality (Aedes aegypti [9]): 55%; mortality (Aedes aegypti [10]): 75%; mortality (Anopheles gambiae): 88%
3 | CCN1CCN(C2CCN(C(=O)COc3ccc(-c4ccc([N+](=O)[O-])cc4)cc3)CC2)CC1 | 0.13 µM | 0.11 µM | 19 | 2.1 µM | 19 | 0.08 µM | mortality (Aedes aegypti [10]): 31%; mortality (Aedes aegypti [11]): 69%; mortality (Aedes aegypti [12]): 64%
4 | O=C(COc1ccc(-c2ccccc2)cc1)N1CCC(N2CCCCC2)CC1 | 4.2 µM | 4 µM | 1.2 | 4.6 µM | 1.2 | 3.8 µM | –
5 | CN1CCN(C2CCN(C(=O)COc3ccc(-c4ccccc4)cc3)CC2)CC1 | 0.54 µM | 0.25 µM | 40 | 10 µM | 40 | 0.24 µM | mortality (Aedes aegypti [13]): 66%; mortality (Aedes aegypti [14]): 58%
6 | CCN1CCN(C2CCN(C(=O)COc3ccc(I)cc3)CC2)CC1 | 6.2 µM | 1.5 µM | 5.6 | 20 µM | 5.6 | 3.6 µM | –
7 | CCN1CCN(C(=O)COc2ccc(-c3ccccc3)cc2)CC1 | > 200 µM | > 200 µM | – | > 200 µM | – | > 200 µM | –
8 | O=C(COc1ccc(-c2ccccc2)cc1)N1CCCCC1 | – | – | – | – | – | – | inhibition [15]: inactive; inhibition [16]: inactive; inhibition [17]: inactive; inhibition (INH) (Acetylcholinesterase [18]): Not Active
9 | CCN1CCN(CCCNC(=O)COc2ccc(I)cc2)CC1 | 95 µM | 72 µM | 1.2 | 87 µM | 1.2 | 43 µM | –
10 | O=C(COc1ccc(-c2ccccc2)cc1)N1CCC(N2CCOCC2)CC1 | > 200 µM | > 200 µM | – | 93 µM | – | > 200 µM | –
11 | O=C(COc1ccc(-c2ccccc2)cc1)NCCCN1CCCCC1 | 23 µM | 9.9 µM | 5.7 | 57 µM | 5.7 | 10 µM | –
12 | CN1CCN(CCCNC(=O)COc2ccc(-c3ccccc3)cc2)CC1 | 39 µM | 12 µM | 8.8 | 115 µM | 8.8 | 13 µM | –
13 | CCN1CCN(C2CCN(C(=O)COc3ccc4c(c3)CCC4=O)CC2)CC1 | 0.38 µM | 0.2 µM | 16 | 4.9 µM | 16 | 0.29 µM | mortality (Aedes aegypti [19]): 64%; mortality (Aedes aegypti [10]): 50%; mortality (Aedes aegypti [20]): 58%
14 | CCN1CCN(C2CCN(C(=O)COc3ccc(-c4ccc(OC)cc4)cc3)CC2)CC1 | 0.96 µM | 0.23 µM | 45 | 18 µM | 45 | 0.4 µM | –
15 | O=C(COc1ccc(I)cc1)NCCCN1CCCCC1 | 31 µM | 36 µM | 0.3 | 13 µM | 0.3 | 44 µM | –
16 | CN1CCN(CCCNC(=O)COc2ccc(I)cc2)CC1 | 128 µM | 112 µM | 1.2 | 138 µM | 1.2 | 114 µM | –
17 | CNC(=O)Oc1cccc2c1OC(C)(C)O2 [BENDIOCARB] | – | – | – | – | – | – | LD50 (Aedes aegypti [21]): 0.0018 µg
18 | CNC(=O)Oc1ccccc1OC(C)C [PROPOXUR] | – | – | – | – | – | – | mortality (Aedes aegypti [22]): 85%; LD50 (Aedes aegypti [21]): 0.0054 µg
19 | O=C(COc1ccc(-c2ccccc2)cc1)N1CCOCC1 | – | – | – | – | – | – | inhibition [15]: inactive; inhibition [16]: inactive; inhibition [17]: inactive; inhibition (INH) (Acetylcholinesterase [18]): Not Active
20 | CCN1CCN(C2CCN(C(=O)COc3ccc(-c4ccccc4)cc3)CC2)CC1 | – | 0.22 µM | – | – | – | – | –
21 | COc1ccc(-c2ccc(OCC(=O)NCCCN3CCCCC3)cc2)cc1 | 5.2 µM | 3.9 µM | 3.1 | 14 µM | 3.1 | 4.5 µM | –
22 | CCN1CCN(CCCNC(=O)COc2ccc(-c3ccc(OC)cc3)cc2)CC1 | 20 µM | 3.8 µM | 19 | 110 µM | 19 | 5.8 µM | –
23 | CCN1CCN(CCCNC(=O)COc2ccc(-c3ccccc3)cc2)CC1 | 16 µM | 3.3 µM | 32 | 113 µM | 32 | 3.5 µM | –
